{"source": "ChEMBL document CHEMBL1145814", "about": "“Antiretroviral activity of semisynthetic derivatives of glycopeptide antibiotics” (J Med Chem, 2003)", "key": {"[1]": {"species": "Mus musculus", "assay": "Minimal inhibitory concentration required to cause a microscopic detectable alteration of C3H/3T3 embryo murine fibroblast cell morphology", "assay_type": "functional", "method_in_brief": "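Uninfected C3H/3T3 murine embryo fibroblast cultures were exposed to test compound and checked microscopically for changes in cell morphology. The MIC is the concentration causing a microscopically detectable alteration of morphology.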"}, "[2]": {"test_system": "CCRF-CEM", "assay": "Inhibitory concentration against proliferation of human T-lymphocytic (CEM) cells", "assay_type": "functional, cell-based", "settings": "Homo sapiens, CCRF-CEM", "method_in_brief": "(§1)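 (5–7.5) × 10^4 cells per well were incubated with test compound at 37 °C in a humidified CO2 atmosphere. L1210 murine leukemia cells grew for 48 h, and CEM and Molt4/clone 8 human lymphocytes grew for 72 h. Cells were then counted with a Coulter counter. IC50 is the concentration inhibiting proliferation by 50%.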"}, "[3]": {"test_system": "Human immunodeficiency virus 2", "assay": "Concentration required to protect human T-lymphocytic cells against the cytopathogenicity of HIV-2", "assay_type": "functional, organism-based", "settings": "Human immunodeficiency virus 2"}, "[4]": {"test_system": "Human immunodeficiency virus 1", "assay": "Effective concentration of compound required to protect human T-lymphocytic cells against the cytopathogenicity of HIV-1", "assay_type": "functional, organism-based", "settings": "Human immunodeficiency virus 1"}, "[5]": {"test_system": "L1210", "assay": "Inhibitory concentration of compound against proliferation of murine lukemia cells L1210 was determined", "assay_type": "functional, cell-based", "settings": "Mus musculus", "method_in_brief": "as §1"}, "[6]": {"test_system": "MOLT-4", "assay": "Inhibitory concentration of compound against proliferation of human T-lymphocytic cells MOLT-4/C8 was determined", "assay_type": "functional, cell-based", "method_in_brief": "as §1"}, "[7]": {"species": "Mus musculus", "assay": "Effective concentration of compound required to protect C3H/3T3 embryo murine fibroblasts against the MSV induced transformation", "assay_type": "functional, organism-based", "settings": "Mus musculus, C3H/3T3", "method_in_brief": "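Monolayer murine embryo fibroblast C3H/3T3 cultures were infected with Moloney murine sarcoma virus at 75 focus-forming units and cultured with test compound. Transformation was examined microscopically on day 6 postinfection. EC50 is the concentration protecting cells against MSV-induced transformation by 50%.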"}}, "data": [{"molecule": "CNC1C(=O)NC2Cc3ccc(cc3)Oc3cc4cc(c3O[C@@H]3O[C@@H](C(=O)O)[C@@H](O)[C@H](O)[C@@H]3N)Oc3ccc(cc3Cl)C(O)C3NC(=O)C(NC(=O)C4NC(=O)C(NC2=O)c2cc(cc(O)c2Cl)Oc2cc1ccc2O)c1ccc(O)c(c1)-c1c(O[C@H]2O[C@H](CO)[C@@H](O)[C@@H](O)[C@@H]2O)cc(O)cc1[C@H](C(=O)O)NC3=O", "note": "(stereo partly drawn)", "values": [{"measurement": "MIC", "setting": "[1]", "result": "> 100", "unit": "µM"}, {"measurement": "IC50", "setting": "[2]", "result": "> 500", "unit": "µM"}, {"measurement": "EC50", "setting": "[3]", "result": "> 250", "unit": "µM"}, {"measurement": "EC50", "setting": "[4]", "result": "> 250", "unit": "µM"}, {"measurement": "IC50", "setting": "[5]", "result": "> 500", "unit": "µM"}, {"measurement": "IC50", "setting": "[6]", "result": "> 500", "unit": "µM"}, {"measurement": "EC50", "setting": "[7]", "result": "> 100", "unit": "µM"}]}, {"molecule": "CNC(=O)[C@@H]1NC(=O)C2NC(=O)C(NC(=O)C3NC(=O)C(CC(N)=O)NC(=O)C(NC(=O)C(CC(C)C)NC)C(O)c4ccc(c(Cl)c4)Oc4cc3cc(c4O)Oc3ccc(cc3)C2O)c2ccc(O)c(c2)-c2c1cc(O)c(CN1CCN(Cc3ccc(-c4ccccc4)cc3)CC1)c2O", "note": "(stereo partly drawn)", "values": [{"measurement": "MIC", "setting": "[1]", "result": "> 100", "unit": "µM"}, {"measurement": "IC50", "setting": "[2]", "result": "> 100", "unit": "µM"}, {"measurement": "EC50", "setting": "[3]", "result": 5.5, "unit": "µM"}, {"measurement": "EC50", "setting": "[4]", "result": 4, "unit": "µM"}, {"measurement": "IC50", "setting": "[5]", "result": "> 100", "unit": "µM"}, {"measurement": "IC50", "setting": "[6]", "result": "> 100", "unit": "µM"}, {"measurement": "EC50", "setting": "[7]", "result": 12, "unit": "µM"}]}, {"molecule": "NCCCCCCNC(=O)[C@@H]1NC(=O)C2NC(=O)C(NC(=O)C3NC(=O)C4NC(=O)C(Cc5ccc(c(Cl)c5)Oc5cc3cc(c5O)Oc3ccc(cc3Cl)C2O)NC(=O)C(N)c2ccc(O)c(c2)Oc2cc(O)cc4c2)c2ccc(O)c(c2)-c2c(O)cc(O)cc21", "note": "(stereo partly drawn)", "values": [{"measurement": "MIC", "setting": "[1]", "result": 20, "unit": "µM"}, {"measurement": "IC50", "setting": "[2]", "result": "> 500", "unit": "µM"}, {"measurement": "EC50", "setting": "[3]", "result": 17, "unit": "µM"}, {"measurement": "EC50", "setting": "[4]", "result": 15, "unit": "µM"}, {"measurement": "IC50", "setting": "[5]", "result": "> 500", "unit": "µM"}, {"measurement": "IC50", "setting": "[6]", "result": "> 500", "unit": "µM"}, {"measurement": "EC50", "setting": "[7]", "result": "> 4", "unit": "µM"}]}, {"molecule": "CNC(=O)[C@@H]1NC(=O)C2NC(=O)C(NC(=O)C3NC(=O)C4NC(=O)C(NC(=O)C(N)c5ccc(O)c(c5)Oc5cc(O)cc4c5)C(O)c4ccc(c(Cl)c4)Oc4cc3cc(c4O[C@@H]3O[C@@H](CO)[C@@H](O)[C@H](O)[C@@H]3NC(=O)CCCCCCC(C)C)Oc3ccc(cc3Cl)C2O[C@@H]2O[C@@H](CO)[C@@H](O)[C@H](O)[C@@H]2NC(C)=O)c2ccc(O)c(c2)-c2c(O[C@H]3O[C@H](CO)[C@@H](O)[C@@H](O)[C@@H]3O)cc(O)cc21", "note": "(stereo partly drawn)", "values": [{"measurement": "MIC", "setting": "[1]", "result": "> 100", "unit": "µM"}, {"measurement": "IC50", "setting": "[2]", "result": "> 500", "unit": "µM"}, {"measurement": "EC50", "setting": "[3]", "result": 190, "unit": "µM"}, {"measurement": "EC50", "setting": "[4]", "result": 80, "unit": "µM"}, {"measurement": "IC50", "setting": "[5]", "result": "> 500", "unit": "µM"}, {"measurement": "IC50", "setting": "[6]", "result": "> 500", "unit": "µM"}, {"measurement": "EC50", "setting": "[7]", "result": 75, "unit": "µM"}]}, {"molecule": "CN[C@H](CC(C)C)C(=O)N[C@H]1C(=O)N[C@@H](CC(N)=O)C(=O)N[C@H]2C(=O)N[C@H]3C(=O)N[C@H](C(=O)N[C@H](C(=O)O)c4cc(O)cc(O)c4-c4cc3ccc4O)[C@H](O[C@H]3C[C@](C)(N)[C@@H](O)[C@H](C)O3)c3ccc(cc3)Oc3cc2cc(c3O[C@@H]2O[C@H](CO)[C@@H](O)[C@H](O)[C@H]2O[C@H]2C[C@](C)(N)[C@@H](O)[C@H](C)O2)Oc2ccc(cc2Cl)[C@H]1O", "values": [{"measurement": "MIC", "setting": "[1]", "result": "> 100", "unit": "µM"}, {"measurement": "IC50", "setting": "[2]", "result": "> 500", "unit": "µM"}, {"measurement": "EC50", "setting": "[3]", "result": "> 250", "unit": "µM"}, {"measurement": "EC50", "setting": "[4]", "result": "> 250", "unit": "µM"}, {"measurement": "IC50", "setting": "[5]", "result": "> 500", "unit": "µM"}, {"measurement": "IC50", "setting": "[6]", "result": "> 500", "unit": "µM"}, {"measurement": "EC50", "setting": "[7]", "result": "> 100", "unit": "µM"}]}, {"molecule": "CN[C@@H](CC(C)C)C(=O)NC1C(=O)N[C@@H](CC(N)=O)C(=O)NC2C(=O)NC3C(=O)NC(C(=O)N[C@@H](C(=O)O)c4cc(O)cc(O)c4-c4cc3ccc4O)C(O)c3ccc(cc3)Oc3cc2cc(c3O)Oc2ccc(cc2Cl)C1O", "note": "(stereo partly drawn)", "values": [{"measurement": "MIC", "setting": "[1]", "result": "> 100", "unit": "µM"}, {"measurement": "IC50", "setting": "[2]", "result": "> 500", "unit": "µM"}, {"measurement": "EC50", "setting": "[3]", "result": "> 250", "unit": "µM"}, {"measurement": "EC50", "setting": "[4]", "result": 50, "unit": "µM"}, {"measurement": "IC50", "setting": "[5]", "result": "> 500", "unit": "µM"}, {"measurement": "IC50", "setting": "[6]", "result": "> 500", "unit": "µM"}, {"measurement": "EC50", "setting": "[7]", "result": "> 100", "unit": "µM"}]}, {"molecule": "NCCCCCCCCCCNC(=O)[C@@H]1NC(=O)C2NC(=O)C(NC(=O)C3NC(=O)C4NC(=O)C(Cc5ccc(c(Cl)c5)Oc5cc3cc(c5O)Oc3ccc(cc3Cl)C2O)NC(=O)C(N)c2ccc(O)c(c2)Oc2cc(O)cc4c2)c2ccc(O)c(c2)-c2c(O)cc(O)cc21", "note": "(stereo partly drawn)", "values": [{"measurement": "MIC", "setting": "[1]", "result": 20, "unit": "µM"}, {"measurement": "IC50", "setting": "[2]", "result": 402, "unit": "µM"}, {"measurement": "EC50", "setting": "[3]", "result": 12, "unit": "µM"}, {"measurement": "EC50", "setting": "[4]", "result": 6.5, "unit": "µM"}, {"measurement": "IC50", "setting": "[5]", "result": 500, "unit": "µM"}, {"measurement": "IC50", "setting": "[6]", "result": 225, "unit": "µM"}, {"measurement": "EC50", "setting": "[7]", "result": "> 4", "unit": "µM"}]}, {"molecule": "CCCCc1ccc(CNCc2c(O)cc3c(c2O)-c2cc(ccc2O)C2NC(=O)C4NC(=O)C5NC(=O)C(Cc6ccc(c(Cl)c6)Oc6cc4cc(c6O)Oc4ccc(cc4Cl)C(O)C(NC2=O)C(=O)N[C@H]3C(=O)NC)NC(=O)C(N)c2ccc(O)c(c2)Oc2cc(O)cc5c2)cc1", "note": "(stereo partly drawn)", "values": [{"measurement": "MIC", "setting": "[1]", "result": 20, "unit": "µM"}, {"measurement": "IC50", "setting": "[2]", "result": "> 100", "unit": "µM"}, {"measurement": "EC50", "setting": "[3]", "result": 12, "unit": "µM"}, {"measurement": "EC50", "setting": "[4]", "result": 9.7, "unit": "µM"}, {"measurement": "IC50", "setting": "[5]", "result": "> 100", "unit": "µM"}, {"measurement": "IC50", "setting": "[6]", "result": "> 100", "unit": "µM"}, {"measurement": "EC50", "setting": "[7]", "result": "> 4", "unit": "µM"}]}, {"molecule": "CNC(=O)[C@@H]1NC(=O)C2NC(=O)C(NC(=O)C3NC(=O)C(CC(N)=O)NC(=O)C(NC(=O)C(CC(C)C)N(C)C(=O)OC(C)(C)C)C(O)c4ccc(c(Cl)c4)Oc4cc3cc(c4O)Oc3ccc(cc3)C2O)c2ccc(O)c(c2)-c2c1cc(O)c(CN1CCN(Cc3ccc(-c4ccccc4)cc3)CC1)c2O", "note": "(stereo partly drawn)", "values": [{"measurement": "MIC", "setting": "[1]", "result": 20, "unit": "µM"}, {"measurement": "IC50", "setting": "[2]", "result": "> 100", "unit": "µM"}, {"measurement": "EC50", "setting": "[3]", "result": 3.5, "unit": "µM"}, {"measurement": "EC50", "setting": "[4]", "result": 4, "unit": "µM"}, {"measurement": "IC50", "setting": "[5]", "result": 84, "unit": "µM"}, {"measurement": "IC50", "setting": "[6]", "result": "> 100", "unit": "µM"}, {"measurement": "EC50", "setting": "[7]", "result": "> 4", "unit": "µM"}]}]}
